The record followed here is publication PMC2796831 (Integrative biology : quantitative biosciences from nano to …, 2009).

Numbered stars: 1 amine (or outer) side, 2 acyl side, 3 side chain; on linkers, the order of the positions; unused ones are H or OH. Square brackets hold non-standard residues; d marks the D form. Peptide text beside a SMILES is read from it. * marks the point of attachment. X1 = CCN1C(=CC=CC=CC2=[N+](CCCCCC(=O)NCCN3C(=O)CC(*)C3=O)c3ccc(S(=O)(=O)[O-])cc3C2(C)C)C(C)(C)c2cc(S(=O)(=O)O)ccc21; Suc = O=C(CCC(=O)[*:2])[*:1]; Ahx = NCCCCCC(=O)O

In one data set the test system is naïve athymic nude mice. Briefly: Acute toxicity of unlabeled peptides after IV injection. In kind it is in vivo. Conditions: 5 µmol/kg IV, isoflurane anesthesia, unlabeled peptide.
The nature of another data set: Biodistribution. In kind it is in vivo, mice. Conditions: for Time for blood Cy5 fluorescence to decline to the same level: 10 nmol IV, blood from tail artery, average of three mice (Fig. 3B). An outline of the steps:
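Athymic nude mice carried HT1080 xenografts from 2 million cells injected into the mammary fat pad 5–7 days earlier. Each received 10 nmol Cy5-labelled peptide into the tail vein. Tail-artery blood in capillaries was imaged for Cy5 (640 nm excitation, 700 nm emission). At 30 min and 6 h, organ pieces were homogenised in 10 mM Tris pH 7.6 with 1% SDS, boiled, centrifuged and imaged frozen. Concentration came from tissue-specific spiked standard curves. SUV = (moles/g tissue)/(moles injected/body weight).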

In another data set the test system is HT1080 xenografted mice. In words: Confocal imaging of live mouse tissues after IV injection. In kind it is in vivo. Conditions: for Nuclear uptake in live tumor and tissues: 10 nmol IV, confocal stacks of live tissue, 30 minutes and 6 hours. Summed up:
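Xenografted HT1080 nude mice got 10 nmol Cy5-labelled peptide IV. Five minutes before sacrifice at 30 min or 6 h, they received IV Hoechst 33342 (250 µg) and rhodamine dextran (800 µg) to mark nuclei and blood pool. Organs were held on ice in HBSS and imaged unfixed by confocal microscopy within 30 min, as 3D stacks 5–60 µm deep. Excitation was 630, 405 and 535 nm.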

[1] abbreviates: 10 nmol injection, assuming 20–25g mouse.
Where [2] appears, read: athymic nude, mouse, kidney, iv, 10 nmol.
Setting [3] is: athymic nude, mouse, liver, iv, 10 nmol.
The mark [4] stands for this setting: athymic nude, mouse, tumor, iv, 10 nmol.

Take `CCN1C(=CC=CC=CC2=[N+](CCCCCC(=O)NCCN3C(=O)CC(SC[C@@H](NC(=O)[C@@H](CCCNC(=N)N)NC(=O)[C@@H](CCCNC(=N)N)NC(=O)[C@@H](CCCNC(=N)N)NC(=O)[C@@H](CCCNC(=N)N)NC(=O)[C@@H](CCCNC(=N)N)NC(=O)[C@@H](CCCNC(=N)N)NC(=O)[C@@H](CCCNC(=N)N)NC(=O)[C@@H](CCCNC(=N)N)NC(=O)[C@@H](CCCNC(=N)N)NC(=O)CNC(=O)[C@H](C)NC(=O)[C@H](CC(C)C)NC(=O)CNC(=O)[C@H](CC(C)C)NC(=O)[C@@H]4CCCN4C(=O)CCCCCNC(=O)[C@@H](CCC(=O)O)NC(=O)[C@@H](CCC(=O)O)NC(=O)[C@@H](CCC(=O)O)NC(=O)[C@@H](CCC(=O)O)NC(=O)[C@@H](CCC(=O)O)NC(=O)[C@@H](CCC(=O)O)NC(=O)[C@@H](CCC(=O)O)NC(=O)[C@@H](CCC(=O)O)NC(=O)CCC(=O)O)C(N)=O)C3=O)c3ccc(S(=O)(=O)[O-])cc3C2(C)C)C(C)(C)c2cc(S(=O)(=O)O)ccc21` (stereo partly drawn) [ACPP, succinyl-e8-(x)-PLGLAG-r9-c(Cy5)-NH2] (Suc-[dE][dE][dE][dE][dE][dE][dE][dE][Ahx]PLGLAG[dR][dR][dR][dR][dR][dR][dR][dR][dR][dC](X1)-NH2): the Acute effect result in the data set on naïve athymic nude mice is “no acute effect”. For the same compound, in the data set “Biodistribution”, the “Time for blood Cy5 fluorescence to decline to the same level” value is 30 min. Besides, in “Biodistribution” (setting [1]), the “Final peptide concentration in kidney based on SUV” value lay within 8 to 17 µmol/kg. In addition, in the data set “Biodistribution” (30 minutes after 10 nmol IV, HT1080 tumor homogenate, n=4 ACPP, n=3 CPP), the “Tumor SUV compared with CPP” value was “slightly but not significantly greater”. Moreover, in the data set “Biodistribution” (6 hours after 10 nmol IV, HT1080 tumor), the “Tumor uptake (SUV) relative to muscle” value is “roughly 4 fold”. In the data set “Biodistribution” (setting [2]), this compound returned a tissue uptake dose at 0.5 h of 28 %ID and a tissue uptake dose at 6 h of 48 %ID. In “Biodistribution” (setting [3]), this compound showed a tissue uptake dose at 0.5 h of 21 %ID and a tissue uptake dose at 6 h of 33 %ID. In “Biodistribution” (setting [4]), this compound came in with an SUV at 6 h of 174 SUV and a tissue uptake at 6 h of 1.7 %ID/g. For the same compound, the “Nuclear uptake in live tumor and tissues” value in the data set on HT1080 xenografted mice is reported as “below the detection limit”. For the same compound, the “Nuclear uptake in live tissues at 10 times the usual dose” value with HT1080 xenografted mice (100 nmol or 5 µmol/kg IV, one mouse) is listed as “no detectable nuclear uptake in any tissue”. In addition, the “Tumor fluorescence signal (confocal) compared with CPP” value with HT1080 xenografted mice (HT1080 tumors, 30 minutes and 6 hours after 10 nmol IV (Fig. 5A, B)) is recorded as “about four times higher”.
With `CCN1C(=CC=CC=CC2=[N+](CCCCCC(=O)NCCN3C(=O)CC(SC[C@@H](NC(=O)[C@@H](CCCNC(=N)N)NC(=O)[C@@H](CCCNC(=N)N)NC(=O)[C@@H](CCCNC(=N)N)NC(=O)[C@@H](CCCNC(=N)N)NC(=O)[C@@H](CCCNC(=N)N)NC(=O)[C@@H](CCCNC(=N)N)NC(=O)[C@@H](CCCNC(=N)N)NC(=O)[C@@H](CCCNC(=N)N)NC(=O)[C@H](N)CCCNC(=N)N)C(N)=O)C3=O)c3ccc(S(=O)(=O)[O-])cc3C2(C)C)C(C)(C)c2cc(S(=O)(=O)O)ccc21` (stereo partly drawn) [CPP, r9-c(Cy5)-NH2], the “Time for blood Cy5 fluorescence to decline to the same level” value in “Biodistribution” amounted to 3 min. In “Biodistribution” (setting [1]), the “Final peptide concentration in liver based on SUV” value lay within 8 to 17 µmol/kg. In the data set “Biodistribution” (setting [2]), this compound had a tissue uptake dose at 0.5 h of 8 %ID and a tissue uptake dose at 6 h of 9 %ID. In “Biodistribution” (setting [3]), the tissue uptake dose at 0.5 h is 90 %ID and the tissue uptake dose at 6 h was 84 %ID. Also, in the data set on HT1080 xenografted mice, the “Nuclear uptake in live tumor and tissues” value is recorded as “below the detection limit”.
